ChEMBL document CHEMBL1129996, “1-Aryl-3,5-dihydro-4H-2,3-benzodiazepin-4-ones: novel AMPA receptor antagonists” (J Med Chem, 1997)
“And” between values parts separate entries of the source, which are not always exact repeats. Identical values can stand only once.

Legend:
[1] = test system: Mus musculus; assay: Anticonvulsant activity against clonic phase of the audiogenic seizures in DBA / 2 mice 30 min after ip administration at a dose range 10-66 uM/kg; type: functional; conditions: 0.5 h
In short: (§1)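 Groups of 10 DBA/2 mice of either sex; drug ip (0.1 mL/10 g) as fresh solution in 50% DMSO/50% saline, 30 min before auditory stimulation (12-16 kHz, 109 dB, 60 s or until tonic extension) under perspex dome after 60 s habituation. Latency and incidence of wild running, clonic and tonic phases scored; ED50 (95% confidence limits) by Litchfield-Wilcoxon.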

[2] = Therapeutic index it is the ratio between TD50 and ED50 (from the clonic phase of the audiogenic seizures); conditions: read-out: TI
In short: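 Therapeutic index computed as rotarod TD50 divided by ED50 for the clonic phase of audiogenic seizures in DBA/2 mice.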

[3] = Motor toxicity in 50% of mice on locomotion assessed by Rotarod test following 30 min ip administration; type: organism-based; conditions: mouse, in vivo
In short: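 Male Swiss mice (20-26 g, 48-54 days), groups of 10, trained on rotarod (3 cm, 8 rpm); tested 30 min after ip dosing. Impairment = failure to stay on for 2 min; TD50 (95% confidence limits) by Litchfield-Wilcoxon.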

[4] = species: Mus musculus; assay: Audiogenic seizures after concomitant treatment with Flumazenil (24.72 uM) in DBA / 2 mice tonic phase; type: functional
[5] = species: Mus musculus; assay: Audiogenic seizures after concomitant treatment with Flumazenil (24.72 uM) in DBA / 2 mice clonic phase; type: functional
[6] = test system: Mus musculus; assay: Anticonvulsant activity against the tonic seizures induced by icv injection of AMPA in DBA / 2 mice at a dose range of 10-66 uM/kg; type: functional; conditions: central
[7] = Relative lipophilicity of compound; type: physicochemical; conditions: reversed-phase TLC, acetone/water 2:1
In short: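 Reversed-phase TLC type lipophilicity: plates dried 105 °C 1 h, mobile phase acetone:water 2:1, 1 µL of 3 mg/mL CHCl3 solution spotted; five runs with varied positions, mean Rf converted as Rm = log[(1/Rf) - 1].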

[8] = test system: Mus musculus; assay: Anticonvulsant activity against the clonic seizures induced by icv injection of AMPA in DBA / 2 mice at a dose range of 10-66 uM/kg; type: functional; conditions: central
[9] = test system: Mus musculus; assay: Anticonvulsant activity against tonic phase of the audiogenic seizures in DBA / 2 mice 30 min after ip administration at a dose range 10-66 uM/kg; type: functional; conditions: 0.5 h; in short: as §1
[10] = species: Mus musculus; assay: Audiogenic seizures after concomitant treatment with Flumazenil (8.24 uM) in DBA / 2 mice clonic phase; type: functional
[11] = species: Mus musculus; assay: Audiogenic seizures after concomitant treatment with Flumazenil (8.24 uM) in DBA / 2 mice tonic phase; type: functional
[12] = test system: Mus musculus; assay: Anticonvulsant activity against clonic phase of the audiogenic seizures in DBA / 2 mice 30 min after ip administration at a dose range 3.3-66 uM/kg; type: functional; conditions: 0.5 h
In short: (§2)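 Groups of 10 DBA/2 mice of either sex, dosed ip (0.1 mL/10 g) with fresh solution in 50% DMSO/50% saline; 30 min later exposed under a perspex dome (after 60 s habituation) to 12-16 kHz, 109 dB sound for 60 s or until tonic extension. Scored for latency and incidence of wild running, clonus, tonus; ED50 (95% limits) by Litchfield-Wilcoxon.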

[13] = test system: Mus musculus; assay: Anticonvulsant activity against the maximal electroshock in Swiss mice after 45 minutes pretreatment at a dose range 10-100 uM/kg; type: functional
In short: (§3)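 Swiss mice dosed ip in 50% DMSO/50% saline 45 min before ear-clip electroshock (50 mA, 20 ms pulses, 35 Hz, 400 ms). Protection = abolition of tonic hindlimb extension. Usually 4-5 doses with 8-10 mice each; ED50 (95% confidence limits) by Litchfield-Wilcoxon.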

[14] = test system: Mus musculus; assay: Anticonvulsant activity against tonic phase of the audiogenic seizures in DBA / 2 mice 30 min after ip administration at a dose range 3.3-66 uM/kg; type: functional; conditions: 0.5 h; in short: as §2
[15] = test system: Mus musculus; assay: Audiogenic seizures after pretreatment with Aniracetam in DBA / 2 mice clonic phase at a dose range of 10-200 uM/kg; type: functional
In short: (§4)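 DBA/2 mice pretreated with aniracetam 50 nmol icv 60 min before auditory testing, with ip 2,3-benzodiazepine; audiogenic clonic and tonic phases scored; ED50 by Litchfield-Wilcoxon.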

[16] = test system: Mus musculus; assay: Anticonvulsant activity against the clonic seizures induced by icv injection of AMPA in DBA / 2 mice at a dose range of 10-100 uM/kg; type: functional; conditions: central
[17] = test system: Mus musculus; assay: Pentylenetetrazole-induced seizures in Swiss mice after 45 min pretreatment at a dose range 10-100 uM/kg; type: functional
In short: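 Male Swiss mice (20-26 g), compound ip in 50% DMSO/50% saline 45 min before sc pentylenetetrazole at CD97 (85 mg/kg), then observed 30 min. Protection is absence of clonic spasms lasting at least 5 s. Typically 4-5 doses, 8-10 mice per dose. ED50 with 95% confidence limits by Litchfield and Wilcoxon.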

[18] = test system: Mus musculus; assay: Anticonvulsant activity against the tonic seizures induced by icv injection of AMPA in DBA / 2 mice at a dose range of 10-100 uM/kg; type: functional; conditions: central
[19] = test system: Mus musculus; assay: Audiogenic seizures after pretreatment with Aniracetam in DBA / 2 mice tonic phase at a dose range of 10-200 uM/kg; type: functional; in short: as §4
[20] = test system: Mus musculus; assay: Anticonvulsant activity against the maximal electroshock in Swiss mice after 45 minutes pretreatment at a dose range 10-150 uM/kg; type: functional; in short: as §3
[21] = test system: Mus musculus; assay: Pentylenetetrazole-induced seizures in Swiss mice after 45 min pretreatment at a dose range 10-150 uM/kg; type: functional
[22] = test system: Mus musculus; assay: Anticonvulsant activity against tonic phase of the audiogenic seizures in DBA / 2 mice 30 min after ip administration at a dose range 3.3-100 uM/kg; type: functional; conditions: 0.5 h; in short: as §1
[23] = test system: Mus musculus; assay: Anticonvulsant activity against clonic phase of the audiogenic seizures in DBA / 2 mice 30 min after ip administration at a dose range 3.3-100 uM/kg; type: functional; conditions: 0.5 h; in short: as §1

| Compound | therapeutic index (TD50/ED50) [2] | TD50 at 0.5 h [3] [µmol/kg] | ED50 [4] [µmol/kg] | ED50 [5] [µmol/kg] | Rm [7] | ED50 [10] [µmol/kg] | ED50 [11] [µmol/kg] | ED50 [15] [µmol/kg] | ED50 [16] [µmol/kg] | ED50 [18] [µmol/kg] | ED50 [19] [µmol/kg] | also measured |
| --- | --- | --- | --- | --- | --- | --- | --- | --- | --- | --- | --- | --- |
| COc1cc2c(cc1OC)C(c1cccc(N)c1)=NNC(=O)C2 | 2.7 | 51.5 | 17.5 | 29.2 | -0.525 | 21 | 18.2 | – | – | – | – | ED50 [1]: 19.3 µmol/kg and 6 mg/kg; ED50 [6]: 27.8 µmol/kg; ED50 [8]: 30.9 µmol/kg; ED50 [9]: 18.3 µmol/kg and 5.69 mg/kg |
| CC1=NN=C(c2ccc(N)cc2)c2cc3c(cc2C1)OCO3 [GYKI-52466] | – | 76.1 | 29.7 | 39.5 | -0.298 | 37.8 | 26.7 | 134 | 57.5 | 40.5 | 100 | ED50 [12]: 35.8 µmol/kg and 10.5 mg/kg; ED50 [13]: 35.7 µmol/kg; ED50 [14]: 25.3 µmol/kg and 7.41 mg/kg; ED50 [17]: 68.3 µmol/kg |
| COc1cc2c(cc1OC)C(c1ccc(N)cc1)=NNC(=O)C2 | 3.8 | 56.8 | 10.2 | 12 | -0.602 | 14.1 | 12 | 65.2 | 32.1 | 25 | 58.2 | ED50 [20]: 15.9 µmol/kg; ED50 [21]: 22.6 µmol/kg; ED50 [22]: 12.6 µmol/kg and 3.92 mg/kg; ED50 [23]: 15 µmol/kg and 4.66 mg/kg |
